Measured values published in ChEMBL document CHEMBL5029150, “Controlling Intramolecular Interactions in the Design of Selective, High-Affinity Ligands for the CREBBP Bromodomain” (J Med Chem, 2021).
Active and inactive are the calls of the source. The rule behind the calls is not given here.

Key:
Conditions in all cases: dose microM <=1
[1] = biological target: T1, Bromodomain-containing protein 7 (Homo sapiens) (UniProt Q9NPI1); assay: Binding affinity to human BRD7 assessed as dissociation constant up to 1 uM by BROMOscan assay
T1 sequence (whole entry): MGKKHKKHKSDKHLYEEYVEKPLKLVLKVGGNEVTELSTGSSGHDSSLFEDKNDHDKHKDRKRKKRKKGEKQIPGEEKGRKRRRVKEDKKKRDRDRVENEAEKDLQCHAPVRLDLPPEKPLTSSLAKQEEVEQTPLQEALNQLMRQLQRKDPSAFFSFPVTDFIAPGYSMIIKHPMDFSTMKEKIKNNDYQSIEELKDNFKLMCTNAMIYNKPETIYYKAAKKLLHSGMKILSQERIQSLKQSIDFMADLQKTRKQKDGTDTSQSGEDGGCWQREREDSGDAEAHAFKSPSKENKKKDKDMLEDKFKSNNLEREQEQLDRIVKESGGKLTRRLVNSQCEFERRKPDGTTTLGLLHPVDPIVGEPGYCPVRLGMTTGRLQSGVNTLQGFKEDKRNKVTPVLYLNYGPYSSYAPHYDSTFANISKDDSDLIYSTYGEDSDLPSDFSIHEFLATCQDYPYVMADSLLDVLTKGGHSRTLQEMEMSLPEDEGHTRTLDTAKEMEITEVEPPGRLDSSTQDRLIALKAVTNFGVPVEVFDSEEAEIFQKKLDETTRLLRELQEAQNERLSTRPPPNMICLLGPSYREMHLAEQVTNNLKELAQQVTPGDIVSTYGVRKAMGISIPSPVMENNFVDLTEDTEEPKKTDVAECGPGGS
How it was run: (§1)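 BROMOscan competition binding panel of 12 phylogenetically diverse bromodomains, including the CREBBP and EP300 bromodomains.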

[2] = biological target: T2, ATPase family AAA domain-containing protein 2B (Homo sapiens) (UniProt Q9ULI0); assay: Binding affinity to human ATAD2B assessed as dissociation constant up to 1 uM by BROMOscan assay; how it was run: as §1
T2 sequence (whole entry): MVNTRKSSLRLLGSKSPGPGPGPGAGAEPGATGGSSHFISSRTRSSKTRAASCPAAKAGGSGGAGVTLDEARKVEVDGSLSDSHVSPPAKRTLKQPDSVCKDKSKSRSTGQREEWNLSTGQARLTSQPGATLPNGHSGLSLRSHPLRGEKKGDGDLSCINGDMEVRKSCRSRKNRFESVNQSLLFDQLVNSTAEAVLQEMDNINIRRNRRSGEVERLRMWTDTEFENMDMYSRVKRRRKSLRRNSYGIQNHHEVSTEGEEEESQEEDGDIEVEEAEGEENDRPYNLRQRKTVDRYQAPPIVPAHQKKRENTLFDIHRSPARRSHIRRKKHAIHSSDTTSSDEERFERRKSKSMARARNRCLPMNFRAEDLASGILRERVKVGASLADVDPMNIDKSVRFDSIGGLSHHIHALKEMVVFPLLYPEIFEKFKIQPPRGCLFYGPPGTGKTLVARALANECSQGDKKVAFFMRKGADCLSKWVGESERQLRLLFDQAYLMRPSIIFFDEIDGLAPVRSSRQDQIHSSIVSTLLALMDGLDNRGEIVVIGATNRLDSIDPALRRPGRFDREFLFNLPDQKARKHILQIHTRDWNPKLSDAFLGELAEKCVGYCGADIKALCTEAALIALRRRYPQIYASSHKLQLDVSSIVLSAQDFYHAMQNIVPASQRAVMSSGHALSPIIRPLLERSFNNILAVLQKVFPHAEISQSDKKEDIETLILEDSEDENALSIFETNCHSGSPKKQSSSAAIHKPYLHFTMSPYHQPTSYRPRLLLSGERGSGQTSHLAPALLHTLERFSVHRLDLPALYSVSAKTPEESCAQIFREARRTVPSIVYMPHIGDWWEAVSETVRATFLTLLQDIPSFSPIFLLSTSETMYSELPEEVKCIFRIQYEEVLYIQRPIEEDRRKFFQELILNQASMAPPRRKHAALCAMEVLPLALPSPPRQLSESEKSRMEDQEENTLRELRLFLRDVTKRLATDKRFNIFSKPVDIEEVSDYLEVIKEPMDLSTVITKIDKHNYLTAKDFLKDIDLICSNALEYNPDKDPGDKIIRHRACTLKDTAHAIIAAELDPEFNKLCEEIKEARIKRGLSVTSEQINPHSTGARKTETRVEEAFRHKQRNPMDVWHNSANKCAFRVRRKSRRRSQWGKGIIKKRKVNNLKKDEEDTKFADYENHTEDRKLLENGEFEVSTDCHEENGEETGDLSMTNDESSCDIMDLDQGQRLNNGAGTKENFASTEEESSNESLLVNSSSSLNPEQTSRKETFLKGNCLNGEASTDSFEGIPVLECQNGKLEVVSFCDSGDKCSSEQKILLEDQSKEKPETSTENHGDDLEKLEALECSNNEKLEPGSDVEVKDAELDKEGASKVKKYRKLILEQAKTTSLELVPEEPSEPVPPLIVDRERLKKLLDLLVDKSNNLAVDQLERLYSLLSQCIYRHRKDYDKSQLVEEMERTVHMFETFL

[3] = biological target: Bromodomain-containing protein 4 (Homo sapiens, UniProt O60885); assay: Binding affinity to human BRD4 bromodomain 1 assessed as dissociation constant up to 1 uM by BROMOscan assay; how it was run: as §1

Activity [1]	Activity [2]	Activity [3]	Structure (SMILES)
inactive	inactive	inactive	COc1ccc2c(c1)N(CCC/C=C/c1cccc3c1N[C@H](C)CC(=O)N3)CCC2
inactive	inactive	inactive	COc1ccc2c(c1)N(CCC/C=C/c1cccc3c1N[C@@H](C)CC(=O)N3)CCC2
